# ChEMBL document CHEMBL4842318, “A γ-lactam siderophore antibiotic effective against multidrug-resistant Pseudomonas aeruginosa, Klebsiella pneumoniae, and Acinetobacter spp” (Eur J Med Chem, 2021)
# Experiments:
# Acinetobacter baumannii [1] = assay: Antibacterial activity against carbapenem susceptible Acinetobacter baumannii isolate PR-452 assessed as inhibition of bacterial growth in presence of 20 ug/ml sulbactam by microdilution method; format: functional; details: dose 20 µg/ml
# Method in brief: (§1)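 MIC by broth microdilution using iron-depleted (Chelex-treated) cation-adjusted Mueller-Hinton broth and 6 × 10^4 cfu/mL inoculum. Compound serially diluted with sulbactam held constant at 20 μg/mL.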
# [2] = Antibacterial activity against carbapenem susceptible Acinetobacter nosocomialis isolate PR-491 assessed as inhibition of bacterial growth at 1:1 compound to sulbactam concentration by microdilution method; format: functional
# Method in brief: (§2)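 Broth microdilution MIC in Chelex-treated, iron-depleted cation-adjusted Mueller-Hinton broth, inoculum 6 × 10^4 cfu/mL. Compound and sulbactam combined 1:1 by mass in a 2-fold dilution series.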
# [3] = Antibacterial activity against carbapenem susceptible Acinetobacter nosocomialis isolate PR-412 assessed as inhibition of bacterial growth at 1:1 compound to sulbactam concentration by microdilution method; format: functional
# Method in brief: (§3)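 Broth microdilution MIC in iron-depleted (Chelex resin-treated) cation-adjusted Mueller-Hinton broth, following the protocol used for siderophore-containing antibiotics. Inoculum was lowered to 6 × 10^4 cfu/mL.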
# [4] = Metabolic stability in CD-1 mouse microsomes assessed as half life; format: ADME, Microsome
# Pseudomonas aeruginosa [5] = assay: Antibacterial activity against wild type Pseudomonas aeruginosa isolate PR-699 assessed as inhibition of bacterial growth by microdilution method; format: functional; method in brief: as §3
# Acinetobacter baumannii [6] = assay: Antibacterial activity against carbapenem resistant Acinetobacter baumannii isolate PR-482 assessed as inhibition of bacterial growth at 1:1 compound to sulbactam concentration by microdilution method; format: functional
# Method in brief: (§4)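 Iron-depleted (Chelex-treated) cation-adjusted Mueller-Hinton broth microdilution; inoculum 6 × 10^4 cfu/mL. Test agent and sulbactam mixed 1:1 by mass and serially 2-fold diluted together. MIC in μg/mL.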
# Pseudomonas aeruginosa [7] = assay: Antibacterial activity against wild type Pseudomonas aeruginosa isolate PR-636 leucine at 533 residue assessed as inhibition of bacterial growth by microdilution method; format: functional; method in brief: as §3
# [8] = Solubility of compound in pH 7.5 phosphate buffer by nephelometry; format: physicochemical
# [9] = Plasma concentration in SC dosed CD-1 mouse treated four times at 6 hrs interval measured after 4 hrs; format: ADME, organism-based
# Method in brief: (§5)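 CD-1 mice dosed SC at 50 mg/kg. Plasma sampled at 0.167 to 24 h, three individual mice per time point, reported as mean and SD in ng/mL.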
# [10] = Plasma concentration in SC dosed CD-1 mouse treated four times at 6 hrs interval measured after 1 hrs; format: ADME, organism-based; method in brief: as §5
# Acinetobacter baumannii [11] = assay: Antibacterial activity against carbapenem resistant Acinetobacter baumannii isolate PR-399 assessed as inhibition of bacterial growth at 1:1 compound to sulbactam concentration by microdilution method; format: functional; method in brief: as §4
# [12] = Antibacterial activity against carbapenem susceptible Acinetobacter nosocomialis isolate PR-491 assessed as bacterial growth inhibition by microdilution method; format: functional; method in brief: as §3
# [13] = Permeability in human Caco-2 cells; format: ADME, cell-based
# Acinetobacter baumannii [14] = assay: Antibacterial activity against carbapenem resistant Acinetobacter baumannii isolate PR-401 assessed as bacterial growth inhibition by microdilution method; format: functional
# Method in brief: (§6)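 Broth microdilution in Chelex-treated, iron-depleted cation-adjusted Mueller-Hinton broth, following the protocol used for siderophore-containing antibiotics; inoculum lowered to 6 × 10^4 cfu/mL; MIC read as growth inhibition, in μg/mL.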
# Acinetobacter baumannii [15] = assay: Antibacterial activity against carbapenem resistant Acinetobacter baumannii isolate PR-342 assessed as inhibition of bacterial growth at 1:1 compound to sulbactam concentration by microdilution method; format: functional; method in brief: as §4
# Acinetobacter baumannii [16] = assay: Antibacterial activity against carbapenem resistant Acinetobacter baumannii isolate PR-319 assessed as bacterial growth inhibition by microdilution method; format: functional; method in brief: as §6
# [17] = Plasma protein binding in mouse; details: read-out: PPB (converted)
# Acinetobacter baumannii [18] = assay: Antibacterial activity against carbapenem resistant Acinetobacter baumannii isolate PR-384 assessed as bacterial growth inhibition by microdilution method; format: functional; method in brief: as §6
# [19] = molecular target: Penicillin-binding protein 3 (Pseudomonas aeruginosa, UniProt Q51504); assay: Inhibition of Pseudomonas aeruginosa PBP3 assessed as reduction in fluorescence intensity using Bocillin-protein as fluorescent substrate preincubated for 20 mins measured after 20 mins by SDS PAGE analysis
# Penicillin-binding protein 3, sequence (Q51504 whole entry): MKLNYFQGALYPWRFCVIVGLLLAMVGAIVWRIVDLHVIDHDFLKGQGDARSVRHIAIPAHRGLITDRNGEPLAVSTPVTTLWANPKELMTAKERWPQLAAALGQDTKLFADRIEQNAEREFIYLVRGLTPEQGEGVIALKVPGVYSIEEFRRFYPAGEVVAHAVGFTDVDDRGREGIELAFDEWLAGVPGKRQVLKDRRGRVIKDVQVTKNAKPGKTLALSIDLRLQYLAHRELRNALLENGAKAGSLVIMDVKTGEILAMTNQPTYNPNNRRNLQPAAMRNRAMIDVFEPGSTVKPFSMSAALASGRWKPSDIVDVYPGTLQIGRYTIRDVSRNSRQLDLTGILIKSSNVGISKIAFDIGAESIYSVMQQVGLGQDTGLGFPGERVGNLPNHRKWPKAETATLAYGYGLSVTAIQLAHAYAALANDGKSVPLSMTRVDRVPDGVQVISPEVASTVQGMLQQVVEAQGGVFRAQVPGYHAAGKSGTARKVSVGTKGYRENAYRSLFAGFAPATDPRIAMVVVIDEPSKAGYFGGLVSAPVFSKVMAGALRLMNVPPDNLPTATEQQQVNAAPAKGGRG
# Method in brief: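 Purified soluble P. aeruginosa PBP3 at 1.6 μM in 10 mM PBS, pH 7.4. Preincubated with increasing compound concentrations for 20 min at 37 °C, then 50 μM Bocillin added for a further 20 min. Stopped with SDS loading dye and 2 min boiling, then run on SDS-PAGE and imaged at 365 nm. IC50 taken as the concentration halving Bocillin-labelled band fluorescence.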
# Pseudomonas aeruginosa [20] = assay: Antibacterial activity against wild type Pseudomonas aeruginosa isolate PR-672 assessed as inhibition of bacterial growth by microdilution method; format: functional; method in brief: as §3
# Acinetobacter baumannii [21] = assay: Antibacterial activity against carbapenem resistant Acinetobacter baumannii isolate PR-326 assessed as inhibition of bacterial growth at 1:1 compound to sulbactam concentration by microdilution method; format: functional; method in brief: as §4
# Acinetobacter baumannii [22] = assay: Antibacterial activity against carbapenem resistant Acinetobacter baumannii isolate PR-459 assessed as inhibition of bacterial growth at 1:1 compound to sulbactam concentration by microdilution method; format: functional; method in brief: as §4
# Acinetobacter baumannii [23] = assay: Antibacterial activity against carbapenem resistant Acinetobacter baumannii isolate PR-342 assessed as inhibition of bacterial growth in presence of 20 ug/ml sulbactam by microdilution method; format: functional; details: dose 20 µg/ml
# Acinetobacter baumannii [24] = assay: Antibacterial activity against carbapenem susceptible Acinetobacter baumannii isolate PR-434 assessed as inhibition of bacterial growth at 1:1 compound to sulbactam concentration by microdilution method; format: functional; method in brief: as §2
# [25] = Antibacterial activity against carbapenem susceptible Acinetobacter nosocomialis isolate PR-491 assessed as inhibition of bacterial growth in presence of 20 ug/ml sulbactam by microdilution method; format: functional; details: dose 20 µg/ml; method in brief: as §1
# [26] = Antibacterial activity against carbapenem susceptible Acinetobacter nosocomialis isolate PR-365 assessed as inhibition of bacterial growth at 1:1 compound to sulbactam concentration by microdilution method; format: functional; method in brief: as §2
# [27] = Substrate activity at NDM1 (unknown origin) assessed as ratio of Kcat to Km by measuring hydrolysis by spectrophotometry; format: ADME
# Method in brief: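 Substrate hydrolysis (600 μM start) followed at 336 nm (Δε336 = −4362 M−1 cm−1, 0.2 cm cuvette) to completion; velocities over 10 s intervals along progress curve; Km, Vmax from double reciprocal plot, kcat = Vmax/[E].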
# Acinetobacter baumannii [28] = assay: Antibacterial activity against carbapenem susceptible Acinetobacter baumannii isolate PR-464 assessed as inhibition of bacterial growth at 1:1 compound to sulbactam concentration by microdilution method; format: functional; method in brief: as §2
# Acinetobacter baumannii [29] = assay: Antibacterial activity against carbapenem resistant Acinetobacter baumannii isolate PR-482 assessed as bacterial growth inhibition by microdilution method; format: functional; method in brief: as §6
# Pseudomonas aeruginosa [30] = assay: Antibacterial activity against wild type Pseudomonas aeruginosa isolate PR-680 leucine at 533 residue assessed as inhibition of bacterial growth by microdilution method; format: functional; method in brief: as §3
# Acinetobacter baumannii [31] = assay: Antibacterial activity against carbapenem resistant Acinetobacter baumannii isolate PR-351 assessed as bacterial growth inhibition by microdilution method; format: functional; method in brief: as §6
# Acinetobacter baumannii [32] = assay: Antibacterial activity against carbapenem resistant Acinetobacter baumannii isolate PR-387 assessed as inhibition of bacterial growth in presence of 20 ug/ml sulbactam by microdilution method; format: functional; details: dose 20 µg/ml
# Acinetobacter baumannii [33] = assay: Antibacterial activity against carbapenem resistant Acinetobacter baumannii isolate PR-345 assessed as inhibition of bacterial growth in presence of 20 ug/ml sulbactam by microdilution method; format: functional; details: dose 20 µg/ml
# Acinetobacter baumannii [34] = assay: Antibacterial activity against carbapenem resistant Acinetobacter baumannii isolate PR-399 assessed as bacterial growth inhibition by microdilution method; format: functional; method in brief: as §6
structure (smiles),measurement,setting,value
CC(C)(O/N=C(\C(=O)N[C@H]1CN2CC(C(=O)NCCN3C(=O)c4cc(O)c(O)cc4C3=O)=C(C(=O)O)N2C1=O)c1nc(N)sc1Cl)C(=O)O,MIC,Acinetobacter baumannii [1],≤ 0.25 mg/L
same,MIC,[2],0.5 mg/L
same,MIC,[3],1 mg/L
same,t1/2,[4],> 1 h
same,MIC,Pseudomonas aeruginosa [5],> 16 mg/L
same,MIC,Acinetobacter baumannii [6],> 16 mg/L
same,MIC,Pseudomonas aeruginosa [7],> 16 mg/L
same,solubility kinetic,[8],> 100 µM
same,concentration at 4 h,[9],1.33 µg/mL
same,concentration at 1 h,[10],3.28 µg/mL
same,MIC,Acinetobacter baumannii [11],16 mg/L
same,MIC,[12],> 16 mg/L
same,permeability,[13],Impermeable
same,MIC,Acinetobacter baumannii [14],> 16 mg/L
same,MIC,Acinetobacter baumannii [15],> 16 mg/L
same,MIC,Acinetobacter baumannii [16],> 16 mg/L
same,fraction unbound,[17],0.06
same,MIC,Acinetobacter baumannii [18],> 16 mg/L
same,IC50,[19],5 µM
same,MIC,Pseudomonas aeruginosa [20],≤ 0.25 mg/L
same,MIC,Acinetobacter baumannii [21],2 mg/L
same,MIC,Acinetobacter baumannii [22],8 mg/L
same,MIC,Acinetobacter baumannii [23],> 16 mg/L
same,MIC,Acinetobacter baumannii [24],2 mg/L
same,MIC,[25],≤ 0.25 mg/L
same,MIC,[26],≤ 0.25 mg/L
same,Kcat/Km,[27],20000 M⁻¹ s⁻¹
same,MIC,Acinetobacter baumannii [28],≤ 0.25 mg/L
same,MIC,Acinetobacter baumannii [29],> 16 mg/L
same,MIC,Pseudomonas aeruginosa [30],> 16 mg/L
same,MIC,Acinetobacter baumannii [31],> 16 mg/L
same,MIC,Acinetobacter baumannii [32],≤ 0.25 mg/L
same,MIC,Acinetobacter baumannii [33],≤ 0.25 mg/L
same,MIC,Acinetobacter baumannii [34],> 16 mg/L
